T cruzi inh = T. cruzi replication inhibition | T. cruzi beta-gal in NIH3T3, luminescence, 90 h | inhibition, % (no concentration beside the values) | 300,000 tested, 1.4% active | AID 1885;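 active means mean inhibition across valid replicates above about 55%, limit read from the data; inconclusive means mean below that limit but half or more replicates reach it; inactive means mean below it, under half of replicates reach it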;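 further: signal also drops with host cell toxicity which is not excluded here; 0% = plate median of DMSO wells and 100% = zero luminescence signal; higher percent means less beta-gal luminescence so fewer parasites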
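Assay system: NIH/3T3 host cells with β-galactosidase reporter T. cruzi; input: 5,000 host fibroblasts per well; compound: single 50 nL compound addition per well in DMSO; timing: ≥90 h infection period, 3 h prior cell attachment; measured by: GalScreen β-gal luminescence, detergent lysis, 60 min; evaluation: percent inhibition of parasite-derived β-gal signal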
MEKK3 PB1 HTS = MEKK3-MEK5 PB1 interaction, increase or decrease; bead-based flow cytometry, Alexa488-MEK5 binding to MEKK3; actives lie on both sides; 0 = blocked by unlabeled MEK5, 100 = vehicle; AID 1529; binding response (% of control), % at 10 µM; 290,000 tested, 1.4% active; Q99759;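 active means binding response more than 3 SD above or below the average of its plate-row segment, actives on both sides; inconclusive means wells at one plate position flagged as instrument error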;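 further: Alexa488 bead fluorescence after subtracting the streptavidin-only scavenger bead signal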
Target sequence (Q99759 whole entry, looked up): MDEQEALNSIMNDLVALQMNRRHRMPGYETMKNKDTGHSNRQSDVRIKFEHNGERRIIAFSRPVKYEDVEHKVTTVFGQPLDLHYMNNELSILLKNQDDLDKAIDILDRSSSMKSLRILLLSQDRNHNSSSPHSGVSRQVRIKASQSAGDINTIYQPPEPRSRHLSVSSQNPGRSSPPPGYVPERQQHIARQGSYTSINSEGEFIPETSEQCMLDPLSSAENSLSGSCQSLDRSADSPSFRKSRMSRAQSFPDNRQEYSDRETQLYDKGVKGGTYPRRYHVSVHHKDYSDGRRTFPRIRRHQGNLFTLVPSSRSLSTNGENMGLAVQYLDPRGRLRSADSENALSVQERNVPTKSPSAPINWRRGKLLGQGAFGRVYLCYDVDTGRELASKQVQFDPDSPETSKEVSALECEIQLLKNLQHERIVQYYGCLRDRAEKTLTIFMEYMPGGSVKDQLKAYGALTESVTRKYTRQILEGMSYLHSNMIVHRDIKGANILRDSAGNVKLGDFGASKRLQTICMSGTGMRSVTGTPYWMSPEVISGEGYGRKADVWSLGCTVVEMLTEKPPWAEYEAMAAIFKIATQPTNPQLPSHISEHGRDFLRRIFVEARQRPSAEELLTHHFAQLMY
FID counter = fluorescent intercalator displacement, NS3 helicase counter-screen; DNA fluorescent intercalator displacement, fluorescence; inhibition, % at 7.9 µM; 290,000 tested, 0.17% active; in the data active means inhibition above about 37%;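 further: 0% = vehicle and 100% = reference compound; higher means more ethidium bromide displaced from hairpin DNA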
NS3 helicase inh = HCV NS3 helicase inhibition; inhibition, % at 10.9 µM; 290,000 tested, 0.56% active; AID 1800; NS3 helicase DNA unwinding, Cy5 molecular beacon fluorescence;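 active means inhibition above the mean of all tested compounds plus 3 SD, set per campaign, cut at about 35% in these data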;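 further: 0% = DMSO wells and 100% = thioflavine S control wells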
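System: HCV NS3 helicase fragment; control set: DMSO and thioflavine S; technique: Cy5 fluorescence at 0 and 60 min, beacon hairpin quenching; reagent: beacon DNA duplex substrate plus ATP; replicates: singlicate; schedule: 1 h reaction at 25 °C, ATP-initiated; medium: MOPS buffer pH 6.5 with MgCl2, DTT, Tween20, BSA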
MEKK2wt PB1 HTS = raises or lowers MEK5 binding to wildtype human MEKK2 PB1 domain. binding response (% of control), % at 10 µM. 290,000 tested, 1.1% active. bead flow cytometry, Alexa488-MEK5 binding to MEKK2 WT; actives lie on both sides. AID 1531; in the data active means binding response below about 67% or above about 130%; inconclusive means no clear call, values can overlap the other calls; inactive means in between
MEKK2mut PB1 HTS = signal of MEK5 binding to mutant human MEKK2 PB1 domain | AID 1530 | bead flow cytometry, Alexa488-MEK5 binding to MEKK2 mutant | 290,000 tested, 0.35% active | percent response, % at 10 µM; in the data active means percent response above about 24%, passing the limit was not always enough
MEKK2wt confirm = raises or lowers MEK5 binding to wildtype human MEKK2, retest. bead flow cytometry, Alexa488-MEK5 binding to MEKK2 WT; actives lie on both sides. 5,900 tested, 2.4% active. binding response (% of control), % at 10 µM. AID 1892. shares compounds with MEKK3 PB1 HTS; in the data active means binding response below about 16% or above about 210%; inactive means in between
MEKK2mut-MEK5 = signal of MEK5 binding to mutant human MEKK2, retest; shares compounds with MEKK3 PB1 HTS; bead flow cytometry, Alexa488-MEK5 binding to MEKK2 mutant; percent response, % at 10 µM; 5,900 tested, 2% active; in the data active means percent response mostly above about 71%, no sharp cut-off; inactive means mostly below about 38%;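 further: higher means compound restores mutant binding toward wildtype level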
MEKK3-MEK5 inh = MEKK3-MEK5 PB1 inhibition, single concentration confirmation | shares compounds with MEKK3 PB1 HTS | bead flow cytometry, Alexa488-MEK5 binding to MEKK3; hits give low values | binding response (% of control), % at 10 µM | 5,900 tested, 1.8% active;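 active means binding response below 72% of control, or above a set upper limit, though filed actives all read lower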;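 further: 100% = DMSO only wells and 0% = binding blocked by excess unlabeled MEK5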
Numbers without * were called inactive; ? = inconclusive; . = no result given; [ ] = another dose, or the depositor's remark. This is a sample that favours compounds with a hit; in the whole collection about 4.1% have one here.

SMILES | T cruzi inh | MEKK3 PB1 HTS | FID counter | NS3 helicase inh | MEKK2wt PB1 HTS | MEKK2mut PB1 HTS | MEKK2wt confirm | MEKK2mut-MEK5 | MEKK3-MEK5 inh
O=C(NCCCN1CCCC1=O)c1c(O)nc2sccn2c1=O | -7 | . | . | . | . | . | . | . | .
COc1ccc(C(=O)COc2ccccc2C(=O)Nc2ccccc2)cc1 | 24 | 105 | -2 | -13 | 103 | 1 | . | . | .
Cc1cc(C)c2nc(NNC(=O)c3cc(=O)c4ccccc4o3)sc2c1 | -12 | 102 | -14 | 10 | 99 | 2 | . | . | .
O=C(NC1CCS(=O)(=O)C1)/C(=C\c1ccccc1)NC(=O)c1ccccc1 (stereo unspecified) | 3 | 147* | -4 | 9 | 108 | 0 | 105 | 7 | 106
Cc1nc2cc(NC(=O)N3CC4(C)CC3CC(C)(C)C4)ccc2n1C (stereo unspecified) | 5 | 2.0*[inhibitor] | -4 | -2 | -2.0*[inhibitor] | -29 | 106 | 4 | 101
COc1ccc(C)cc1NC(=O)CC(NC(C)=O)c1ccccc1 (stereo unspecified) | -7 | 135* | -16 | 18 | 116 | 1 | 102 | -7 | 99
Cc1ccc(-n2c(SCC(=O)N3CCCc4ccccc43)nnc2-c2cccnc2)c(C)c1 | 9 | 97 | -8 | -4 | 91 | 3 | . | . | .
CC(C(=O)c1ccc(-c2ccccc2)cc1)[n+]1ccccc1 (stereo unspecified) | -1 | 98 | 17 | -7 | 102 | 0 | . | . | .
NS(=O)(=O)c1ccc(N=Nc2c(O)c(C(=O)O)cc3ccccc23)cc1 | -6 | 65*[inhibitor] | -10 | 35 | 69 | -39 | 96 | -4 | 98
Cn1nc(C(=O)N2CCN(C(c3ccccc3)c3ccccc3)CC2)c2ccccc2c1=O | -2 | 71 | -39 | -11 | 69 | -28 | . | . | .
O=[N+]([O-])c1ccccc1CN1CCN(c2ncccn2)CC1 | -8 | 106 | 2 | 3 | 105 | 4 | . | . | .
Cc1ccc2[nH]c(C)c(/C=N/Nc3nc4ccccc4s3)c2c1 | 61* | 96 | 17 | -10 | 138* | 5 | 117 | -2 | 96
O=C(Nc1nc(-c2ccc(F)cc2)cs1)c1ccc(N2C(=O)CCC2=O)cc1 | -1 | 74*[inhibitor] | -26 | -2 | 79 | -7 | 93 | -2 | 90
CCN1CCN(Cc2ccc(NC(=O)c3cc(NC(=O)C(=O)c4c[nH]c5ccccc45)cc(OC)c3)cc2C(F)(F)F)CC1 | ? | 109 | . | . | 195* | 131* | 227* | 146* | 112
CN(c1ccc(Cl)cc1)S(=O)(=O)c1nnc(NC(=O)C(C)(C)C)s1 | -1 | 103 | -21 | -5 | 104 | 2 | . | . | .
CCC1S/C(=N/N=C/c2ccco2)N(Cc2ccccc2C)C1=O (stereo unspecified) | 22 | 98 | -26 | -11 | 102 | -2 | . | . | .
COc1ccc(Nc2nc(N3CCCC3)c3ccccc3n2)cc1 | 13 | 107 | 15 | -43 | 185* | 45* | 159 | 44 | 109
OCCN1CCN(Cc2cc(Cl)c3cccnc3c2O)CC1 | -11 | 103 | 2 | -2 | 108 | 12 | . | . | .
O=C1CCCc2c1sc1nc3n(c(=O)c21)CCCCC3 | 4 | 114 | -7 | 6 | 139* | 14 | 97 | -3 | 100
Cc1ccc(CNC(=O)COC(=O)CSc2ccc(Br)cc2C)cc1 | 4 | 130* | -13 | -3 | 107 | 0 | 103 | -1 | 105
Cc1cc(=O)oc(C)c1C(=O)Nc1cccc(F)c1 | -5 | 103 | 1 | -18 | 105 | 3 | . | . | .
COc1cccc(NC(=O)CN(c2cccc(OC)c2)S(C)(=O)=O)c1 | 4 | 102 | -8 | -2 | 98 | -3 | . | . | .
Cc1ccc(-c2nn(-c3ccccc3)cc2/C=C/C(=O)OCC(=O)NC2CC2)o1 | -7 | 131* | -26 | -5 | 116 | 5 | 96 | -7 | 89
Cc1[nH]nc(SCC(=O)NCc2ccc(F)cc2)c1[N+](=O)[O-] | 5 | 131* | -5 | -5 | 103 | -1 | 104 | 2 | 101
O=[N+]([O-])c1ccc(Cl)c(S(=O)(=O)Nc2ccc(-c3ccc(N4CCCC4)nn3)cc2)c1 | 6 | . | . | . | . | . | . | . | .
SMILES | T cruzi inh | MEKK3 PB1 HTS | FID counter | NS3 helicase inh | MEKK2wt PB1 HTS | MEKK2mut PB1 HTS | MEKK2wt confirm | MEKK2mut-MEK5 | MEKK3-MEK5 inh
O=C(c1cccc(Oc2c(Cl)cccc2[N+](=O)[O-])c1)N1CCOCC1 | -12 | 104 | -20 | 5 | 106 | 7 | . | . | .
Cc1ccc(-n2c(O)c(C=NCc3ccccn3)c3ccccc3c2=O)cc1 | -7 | 129* | -20 | -3 | 106 | 0 | 92 | -9 | 94
COc1cc(CNCCO)cc(Cl)c1OCc1ccccc1Cl | 11 | 104 | 26 | -50 | 132 | 7 | . | . | .
Cc1ccc(C)c(N2CCN(C(=O)c3cc(S(=O)(=O)N4CCCC4)cn3C)CC2)c1 | 10 | 2.0*[inhibitor] | -48 | -12 | 0.0*[inhibitor] | -32 | 101 | 3 | 101
CCCn1c(N2CCC(Cc3ccccc3)CC2)nc2c1c(=O)[nH]c(=O)n2C | 18 | 105 | -28 | -2 | 106 | 0 | . | . | .
Cc1ccc(NC(=O)C2CCCN2C(=O)OCc2ccccc2)cc1F (stereo unspecified) | -5 | 96 | -30 | -2 | 97 | -6 | . | . | .
O=C(NCc1ccco1)C1CC(c2ccc(Cl)c(Cl)c2)=NO1 (stereo unspecified) | 21 | 39*[inhibitor] | -13 | -3 | 42*[inhibitor] | -18 | 103 | 4 | 103
COc1ccc(N=C2NC(=O)/C(=C/c3ccco3)S2)cc1 | 7 | 98 | -16 | 25 | 91 | -7 | . | . | .
CN(C)CCCN(C(=O)c1ccc(S(=O)(=O)N2CCc3ccccc32)cc1)c1nc2ccc(F)cc2s1 | 44 | 101 | 20 | -39 | 166* | 25* | 186 | 50 | 107
COc1ccc(-c2nn(CCC#N)cc2C(=O)Nc2cccc(C(=O)O)c2)cc1[N+](=O)[O-] | -4 | 110 | -13 | 1 | 114 | 6 | . | . | .
Cc1cc(C)cc(OCC(=O)O/N=C(\N)c2cccnc2)c1 | 11 | 99 | -15 | 1 | 101 | 2 | . | . | .
CCOC(=O)c1ccc(N2Cc3ccccc3C2=NC(=O)c2cccc([N+](=O)[O-])c2)cc1 | 11 | . | . | . | . | . | . | . | .

Compound activity from PubChem BioAssay.
